Laboratory results as given in ChEMBL document CHEMBL1122840, “SAR studies in the field of calcium(II) antagonists. Effect of modifications at the tetrasubstituted carbon of verapamil-like compounds” (1985).

Columns and labels:
Cavia porcellus [1] = organism: Cavia porcellus; assay: Left ventricular pressure of isolated guinea pig heart at dose 0.05 (ug/heart); assay type: functional, Cardiac ventricle
Outline: (§1)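 Perfused heart, 30-min stabilization, then a 1-min constant-volume injection of drug dissolved in perfusion liquid via a side arm of the aortic inflow cannula. Six preparations per compound; mean, SE and percent of basal value were calculated for each dose.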

Cavia porcellus [2] = organism: Cavia porcellus; assay: Heart rate of isolated guinea pig heart at dose 0.005 (ug/heart); assay type: functional
Outline: (§2)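 Rate was derived from the left ventricular pressure tracing of the perfused heart. Drug dissolved in perfusion liquid was given as a 1-min side-arm injection into the aortic inflow cannula after 30-min stabilization, at constant volume. Six preparations per compound; values expressed as mean, SE and percent of basal for each dose.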

Cavia porcellus [3] = organism: Cavia porcellus; assay: Left ventricular pressure of isolated guinea pig heart at dose 0.5 (ug/heart); assay type: functional, Cardiac ventricle; outline: as §1
Cavia porcellus [4] = organism: Cavia porcellus; assay: Coronary perfusion pressure of isolated guinea pig heart at dose 5 (ug/heart); assay type: functional
Outline: (§3)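 Heart perfused via an aortic inflow cannula; coronary perfusion pressure was recorded in that cannula with a pressure transducer. After 30-min stabilization, drug dissolved in perfusion liquid was injected through a side arm over 1 min, at constant volume. Six preparations per compound; mean, SE and percent of basal value were calculated for each dose.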

Cavia porcellus [5] = organism: Cavia porcellus; assay: Coronary perfusion pressure of isolated guinea pig heart at dose 0.5 (ug/heart); assay type: functional; outline: as §3
Cavia porcellus [6] = organism: Cavia porcellus; assay: Heart rate of isolated guinea pig heart at dose 0.5 (ug/heart); assay type: functional; outline: as §2
Cavia porcellus [7] = organism: Cavia porcellus; assay: Left ventricular pressure of isolated guinea pig heart at dose 5 (ug/heart); assay type: functional, Cardiac ventricle; outline: as §1
Cavia porcellus [8] = organism: Cavia porcellus; assay: Heart rate of isolated guinea pig heart at dose 5 (ug/heart); assay type: functional; outline: as §2
Cavia porcellus [9] = organism: Cavia porcellus; assay: Heart rate of isolated guinea pig heart at dose 0.05 (ug/heart); assay type: functional; outline: as §2
Cavia porcellus [10] = organism: Cavia porcellus; assay: Coronary perfusion pressure of isolated guinea pig heart at dose 0.005 (ug/heart); assay type: functional; outline: as §3
Cavia porcellus [11] = organism: Cavia porcellus; assay: Coronary perfusion pressure of isolated guinea pig heart at dose 0.05 (ug/heart); assay type: functional; outline: as §3
Cavia porcellus [12] = organism: Cavia porcellus; assay: Left ventricular pressure of isolated guinea pig heart at dose 0.005 (ug/heart); assay type: functional, Cardiac ventricle; outline: as §1
Cavia porcellus [13] = organism: Cavia porcellus; assay: Coronary perfusion pressure of isolated guinea pig heart at dose 5 ug/heart); assay type: functional; outline: as §3

| SMILES | LVP (Cavia porcellus [1]) | HR (Cavia porcellus [2]) | LVP (Cavia porcellus [3]) | CPP (Cavia porcellus [4]) | CPP (Cavia porcellus [5]) | HR (Cavia porcellus [6]) | LVP (Cavia porcellus [7]) | HR (Cavia porcellus [8]) | HR (Cavia porcellus [9]) | CPP (Cavia porcellus [10]) | CPP (Cavia porcellus [11]) | LVP (Cavia porcellus [12]) | CPP (Cavia porcellus [13]) |
| --- | --- | --- | --- | --- | --- | --- | --- | --- | --- | --- | --- | --- | --- |
| COc1ccc(CCN(C)CCCC(C#N)(c2ccccc2)c2ccccc2)cc1OC.[O-][Cl+3]([O-])([O-])O | 28.6 mmHg | 162 beats min-1 | 27.8 mmHg | 68.7 mmHg | 71.2 mmHg | 159.8 beats min-1 | 26.8 mmHg | 158.3 beats min-1 | 160.2 beats min-1 | 73 mmHg | 72.6 mmHg | 31.6 mmHg | – |
| COc1ccc(CCN(C)CCCC(C#N)(c2ccc(OC)c(OC)c2)C(C)C)cc1OC (configuration not stated) [VERAPAMIL] | 24 mmHg | 210 beats min-1 | 21.5 mmHg | 48.8 mmHg | 49.7 mmHg | 200.3 beats min-1 | 13 mmHg | 188 beats min-1 | 203.8 beats min-1 | 51.7 mmHg | 50.3 mmHg | 25.7 mmHg | – |
| COc1ccc(CCN(C)CCC=C(c2ccccc2)c2ccccc2)cc1OC.O=C(O)C(=O)O | 75.3 mmHg | 150 beats min-1 | 75.7 mmHg | 47.3 mmHg | 47.3 mmHg | 150 beats min-1 | 75.7 mmHg | 150 beats min-1 | 150 beats min-1 | 48 mmHg | 51 mmHg | 75.7 mmHg | – |
| COc1ccc(CCN(C)CCC=C2c3ccccc3-c3ccccc32)cc1OC.O=C(O)C(=O)O | 53 mmHg | 210 beats min-1 | 54 mmHg | 51 mmHg | 51 mmHg | 208 beats min-1 | 54 mmHg | 208 beats min-1 | 210 beats min-1 | 50 mmHg | 50 mmHg | 53 mmHg | – |
| COc1ccc(CCN(C)CCCC2(C#N)c3ccccc3-c3ccccc32)cc1OC.O=C(O)C(=O)O | 41.7 mmHg | 211.5 beats min-1 | 41.3 mmHg | 41.2 mmHg | 42 mmHg | 206 beats min-1 | 39.5 mmHg | 205 beats min-1 | 209.7 beats min-1 | 44.2 mmHg | 42 mmHg | 43.3 mmHg | – |
| COc1ccc(CCN(C)CCCC(c2ccccc2)c2ccccc2)cc1OC.O=C(O)C(=O)O | 67.5 mmHg | 152 beats min-1 | 67.4 mmHg | 47.3 mmHg | 48.7 mmHg | 152 beats min-1 | 66.7 mmHg | 152 beats min-1 | 152 beats min-1 | 48 mmHg | 48 mmHg | 67.5 mmHg | – |
| COc1ccc(CCN(C)CCCC2c3ccccc3-c3ccccc32)cc1OC.O=C(O)C(=O)O | 89.5 mmHg | 150 beats min-1 | 91.2 mmHg | 51.3 mmHg | 56 mmHg | 150 beats min-1 | 89.3 mmHg | 149.3 beats min-1 | 150 beats min-1 | 52 mmHg | 52 mmHg | 88.5 mmHg | – |
| COc1ccc(CCN(C)CCCC2(C(C)C)c3ccccc3-c3ccccc32)cc1OC.O=S(=O)(O)O | 38 mmHg | 211 beats min-1 | 37 mmHg | 78.4 mmHg | 78.4 mmHg | 207 beats min-1 | 36 mmHg | 204.4 beats min-1 | 209 beats min-1 | 76.4 mmHg | 78.6 mmHg | 38.4 mmHg | – |
| COc1ccc(CCN(C)CCCC2(C#N)c3ccccc3-c3ccccc32)cc1OC.[O-][Cl+3]([O-])([O-])O | 41.8 mmHg | 213 beats min-1 | 38.7 mmHg | – | 45 mmHg | 203 beats min-1 | 38.5 mmHg | 194.8 beats min-1 | 208 beats min-1 | 47.7 mmHg | 45.2 mmHg | 47.2 mmHg | 43.8 mmHg |
| COc1ccc(CCN(C)CCCC(c2ccccc2)(c2ccccc2)C(C)C)cc1OC.O=C(O)C(=O)O | 65.3 mmHg | 155.3 beats min-1 | 66.7 mmHg | 49.3 mmHg | 49.3 mmHg | 150 beats min-1 | 65.3 mmHg | 150.7 beats min-1 | 154.7 beats min-1 | 46.3 mmHg | 50 mmHg | 74.3 mmHg | – |
| COc1ccc(CCN(C)C/C=C/C2(C(C)C)c3ccccc3-c3ccccc32)cc1OC.O=S(=O)(O)O | 43.2 mmHg | 182.6 beats min-1 | 44 mmHg | 74.4 mmHg | 77 mmHg | 180.6 beats min-1 | 43.2 mmHg | 176.6 beats min-1 | 177.8 beats min-1 | 83.8 mmHg | 82.4 mmHg | 43.2 mmHg | – |
